We go through one compound from ChEMBL document CHEMBL1821649, “Synthesis, characterization of some benzazoles bearing pyridine moiety: search for novel anticancer agents” (2011).

This assay relates to UO-31. As to the kind of experiment: Antitumor activity against human UO31 cells at 10^-5 M after 48 hrs by SRB assay. The assay is classed as functional. As to conditions: UO-31, 48 h, read-out: GI. The gist of the method:
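Single-dose screen following the National Cancer Institute Drug Evaluation Branch protocol, run on the NCI panel of 60 human tumour cell lines covering nine cancer types. Percent growth of treated cells was recorded and reported as percentage growth inhibition (GI%). Compounds meeting preset inhibition thresholds advanced to a five-dose, 10-fold dilution series.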
On the technique in general: Sulforhodamine B stains cellular protein and so reports cell mass.

The structures appear in SMILES notation.

`Cc1cc2nc(-c3c(N)ncc(C#N)c3-c3ccc(O)cc3)[nH]c2cc1C`: the inhibition of growth at 10 µM is 33.4%.
